For series [1], the system named is Staphylococcus aureus. Nature of the series: Antibacterial activity against Staphylococcus aureus RN4220 NRS107 clinical isolate after 20 hrs by broth microdilution method. Format: functional. The following applies: RN4220 NRS107, 20 h. An outline of the steps: (§1)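 CLSI broth microdilution in cation-adjusted Mueller Hinton broth; compounds serially diluted, triplicate samples; 37 °C, 20 h. MIC read visually as lowest concentration with no visible growth; mean of triplicate determinations reported.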
For orientation: Broth dilution looks for growth in wells or tubes with falling amounts of substance.

Series [2] concerns Staphylococcus aureus. Nature of the series: Antibacterial activity against methicillin-resistant Staphylococcus aureus USA400 NRS123 clinical isolate after 20 hrs by broth microdilution method. Format: functional. The following applies: USA400 NRS123, 20 h. An outline of the steps: as §1
Series [3] has as its system Staphylococcus aureus. The series can be described thus: Bactericidal activity against methicillin-resistant Staphylococcus aureus USA400 NRS123 clinical isolate after 18 hrs by broth microdilution method. Format: functional. The following applies: USA400 NRS123, 18 h. An outline of the steps:
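From MIC wells without visible growth, 5 uL spotted onto Tryptic soy agar, incubated 37 °C for at least 18 h; MBC taken as lowest concentration giving 99.9% growth inhibition.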

Series [4] has as its system Staphylococcus aureus. The series can be described thus: Antibacterial activity against methicillin-resistant Staphylococcus aureus USA100 NRS382 clinical isolate after 20 hrs by broth microdilution method. As to conditions: USA100 NRS382, 20 h. Format: functional. In outline: as §1
Series [5] is described as follows: Intrinsic clearance in human liver microsomes in absence of NADPH by LC-MS/MS method. Format: ADME, microsome. As to conditions: read-out: CLH. For orientation: Liver microsomes are a subcellular fraction often used to study metabolism.
The test system of series [6] is Staphylococcus aureus. Nature of the series: Bactericidal activity against methicillin-resistant Staphylococcus aureus USA400 infected in mouse J774 cells assessed as reduction in colony forming units at 16 ug/ml after 4 hrs by time kill assay relative to control. Format: functional. Also on record: scale not given: the % may be the effect or the level left. In outline:
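J774 murine macrophages in DMEM/10% FBS infected with MRSA USA400 at MOI ~100:1 for 1 h, extracellular bacteria killed with gentamicin 50 µg/mL; treated at 16 µg/mL in triplicate; after 4, 8 or 24 h cells washed, lysed with 0.1% Triton X-100, plated for CFU; percent reduction versus untreated, t-test.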

Series [7] in a line: Apparent permeability across apical to basolateral side in human Caco2 cells at 10 uM after 2 hrs by LC-MS/MS method. Format: ADME, cell-based. The following applies: Caco-2. A general note: Passage across Caco-2 layers is used to estimate intestinal permeability.
Series [8] is described as follows: Apparent permeability across basolateral to apical side in human Caco2 cells at 10 uM after 2 hrs by LC-MS/MS method. Format: ADME, cell-based. The following applies: Caco-2.
Series [9] can be described thus: AUClast in naive Sprague-Dawley rat at 50 mg/kg ,po administered via gavage by LC-MS/MS method. Format: ADME, organism-based. Further details: dose 50 mg/kg, time 0 - last, route oral. As to conditions: in vivo. An outline of the steps: (§2)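 Male naïve rats, three animals; single oral gavage dose in 5% ethanol, 45% PEG 400, 50% water. Blood drawn into EDTA-K2 tubes over 24 h post dose; plasma protein-precipitated with acetonitrile, parent quantified by LC/MS/MS.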

Series [10] can be described thus: Half life in naive Sprague-Dawley rat at 50 mg/kg ,po administered via gavage by LC-MS/MS method. Format: ADME, organism-based. The following applies: in vivo. In outline:
as §2

A short description of series [11]: Mean residence time in naive Sprague-Dawley rat at 50 mg/kg ,po administered via gavage by LC-MS/MS method. Format: ADME, organism-based. As to conditions: in vivo. An outline of the steps:
as §2

Each structure is given as a SMILES string. ≈ marks a conversion by molar mass, not a printed value.

A word on the MIC: it is the least concentration at which growth counts as inhibited. The MBC is the lowest tested concentration that kills the bacteria rather than only halting them. A word on the Papp A→B: it is the apparent permeability from the apical to the basolateral side of a cell layer. As a reminder, the Papp B→A is how fast a substance crosses the layer from the basolateral side. Broadly, the AUC(0-t) is the area under the concentration-time curve up to a stated or last time point. What is called half-life is the time in which the quantity being followed falls by half. The term MRT denotes the average time that molecules of a dose stay in the body.

As to `C/C(=N\NC(=N)N)c1ccc(NC(=O)Nc2ccc(OC3CCCCCC3)cc2)cc1`, the MIC in the series on Staphylococcus aureus [1] is 2 µg/mL (≈ 4.73 µM); in the series with Staphylococcus aureus [2], 4 µg/mL (≈ 9.47 µM); against Staphylococcus aureus [4], 2 µg/mL (≈ 4.73 µM). In the series with Staphylococcus aureus [3], this molecule displayed an MBC of 4 µg/mL (≈ 9.47 µM). Also, the microsomal CLint in series [5] came out at 42.9 µL/min/mg. Besides, the Activity in the series on Staphylococcus aureus [6] is listed as 5%. Also, the Papp A→B at 2 h, 10 µM in series [7] stood at 0.039 ×10⁻⁶ cm/s. Also, in series [8], the Papp B→A at 2 h, 10 µM is 51.9 ×10⁻⁶ cm/s. For the same molecule, the AUC(0-t) in series [9] turned out to be 218 ng·h/mL. This molecule gave a half-life in series [10] of 16 h. In addition, in series [11], the MRT was found to be 28.4 h.

These data come from ChEMBL document CHEMBL4014276, “Diphenylurea derivatives for combating methicillin- and vancomycin-resistant Staphylococcus aureus” (Eur J Med Chem, 2017).
